Test results taken from ChEMBL document CHEMBL1146654, “3-(7-Azaindolyl)-4-arylmaleimides as potent, selective inhibitors of glycogen synthase kinase-3” (Bioorg Med Chem Lett, 2004).

Key:
[1] = target: T1, Protein kinase C gamma type (Homo sapiens, UniProt P05129); assay: Inhibitory activity of 10 uM compound against protein kinase C-gamma using histone as substrate
[2] = target: T2, Protein kinase C alpha type (Homo sapiens, UniProt P17252); assay: Inhibitory activity of 10 uM compound against protein kinase C-alpha using histone as substrate
[3] = target: T3, Protein kinase C beta type (Homo sapiens, UniProt P05771); assay: Inhibitory concentration against human protein kinase C-betaII using histone as substrate
Target sequence in this assay (P05771 whole entry): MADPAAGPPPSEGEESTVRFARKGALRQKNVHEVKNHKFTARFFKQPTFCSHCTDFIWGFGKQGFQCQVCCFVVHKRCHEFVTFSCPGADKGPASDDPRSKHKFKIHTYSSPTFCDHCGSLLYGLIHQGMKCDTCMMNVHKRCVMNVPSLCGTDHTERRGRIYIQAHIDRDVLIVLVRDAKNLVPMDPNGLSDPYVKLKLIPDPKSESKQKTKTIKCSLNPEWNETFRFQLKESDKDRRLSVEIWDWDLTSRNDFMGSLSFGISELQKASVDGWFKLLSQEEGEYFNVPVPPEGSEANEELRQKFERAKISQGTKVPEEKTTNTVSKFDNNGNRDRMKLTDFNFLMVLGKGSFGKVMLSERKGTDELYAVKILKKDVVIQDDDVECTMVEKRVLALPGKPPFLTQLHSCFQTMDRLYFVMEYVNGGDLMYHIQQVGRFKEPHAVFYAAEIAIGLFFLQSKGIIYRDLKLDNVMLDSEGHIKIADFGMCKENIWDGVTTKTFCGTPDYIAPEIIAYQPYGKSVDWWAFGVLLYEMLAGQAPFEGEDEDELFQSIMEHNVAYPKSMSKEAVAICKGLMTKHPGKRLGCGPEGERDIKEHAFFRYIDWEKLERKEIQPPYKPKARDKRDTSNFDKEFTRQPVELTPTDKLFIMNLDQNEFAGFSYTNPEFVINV

[4] = target: T1, Protein kinase C gamma type; assay: Inhibition of protein kinase C-gamma
[5] = target: T2, Protein kinase C alpha type; assay: Inhibitory concentration against protein kinase C-alpha using histone as substrate
[6] = target: T3, Protein kinase C beta type; assay: Inhibition of protein kinase C-betaII at 10 uM
Target sequence in this assay (P05771 2-671 limits assumed): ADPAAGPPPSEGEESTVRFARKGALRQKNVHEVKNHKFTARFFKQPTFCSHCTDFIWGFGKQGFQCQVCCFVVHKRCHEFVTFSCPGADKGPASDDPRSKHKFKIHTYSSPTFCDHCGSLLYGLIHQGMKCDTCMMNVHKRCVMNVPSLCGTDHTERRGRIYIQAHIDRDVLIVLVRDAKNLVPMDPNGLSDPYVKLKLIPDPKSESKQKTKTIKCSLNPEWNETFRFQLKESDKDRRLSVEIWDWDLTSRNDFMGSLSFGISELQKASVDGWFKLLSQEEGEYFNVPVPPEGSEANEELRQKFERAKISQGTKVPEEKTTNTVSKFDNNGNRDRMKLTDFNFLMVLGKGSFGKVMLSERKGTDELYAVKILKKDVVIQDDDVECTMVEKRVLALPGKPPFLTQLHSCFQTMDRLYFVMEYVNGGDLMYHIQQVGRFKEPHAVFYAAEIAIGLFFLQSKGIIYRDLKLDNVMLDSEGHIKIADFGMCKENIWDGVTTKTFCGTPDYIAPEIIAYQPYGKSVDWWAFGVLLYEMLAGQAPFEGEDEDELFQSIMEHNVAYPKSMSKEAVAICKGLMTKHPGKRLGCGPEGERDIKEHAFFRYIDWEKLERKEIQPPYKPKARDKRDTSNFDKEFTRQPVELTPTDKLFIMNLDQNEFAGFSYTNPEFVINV

[7] = target: Glycogen synthase kinase-3 beta (Homo sapiens, UniProt P49841); assay: Effective concentration of compound against glycogen synthase kinase-3 in HEK293 cells; assay type: functional, cell-based
Chain of Glycogen synthase kinase-3 beta (P49841 whole entry): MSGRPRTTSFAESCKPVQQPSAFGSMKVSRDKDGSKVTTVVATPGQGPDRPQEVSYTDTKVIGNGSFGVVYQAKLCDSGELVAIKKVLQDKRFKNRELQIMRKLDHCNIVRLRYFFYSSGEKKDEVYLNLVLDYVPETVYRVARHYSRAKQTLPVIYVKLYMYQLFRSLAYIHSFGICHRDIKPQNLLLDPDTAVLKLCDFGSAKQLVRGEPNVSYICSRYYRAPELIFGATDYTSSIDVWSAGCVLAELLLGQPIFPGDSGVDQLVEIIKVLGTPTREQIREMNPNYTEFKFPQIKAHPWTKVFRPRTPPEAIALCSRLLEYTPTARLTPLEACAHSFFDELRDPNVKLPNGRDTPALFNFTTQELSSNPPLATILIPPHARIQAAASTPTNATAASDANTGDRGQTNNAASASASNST
How it was run: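 HEK293 cells exposed to compound; glycogen synthase activity then measured in cell extracts as ¹⁴C-UDP glucose incorporation into glycogen. EC₅₀ averaged from triplicate determinations.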

Row | SMILES | inhibition [1] [%] | inhibition [2] [%] | IC50 [3] [µM] | IC50 [4] [µM] | IC50 [5] [µM] | inhibition [6] [%] | EC50 [7] [µM]
1 | COc1ccccc1C1=C(c2cn(CCCO)c3ncccc23)C(=O)NC1=O | < 50 | 50 | 1.44 |  |  |  | 
2 | COc1ccccc1C1=C(c2cn(CCCNS(C)(=O)=O)c3ncccc23)C(=O)NC1=O |  |  | 1.88 | 8.6 | 4.7 |  | 
3 | O=C1NC(=O)C(c2cn(CCCO)c3ncccc23)=C1c1ccccc1C(F)(F)F | 50 | 50 | 1.85 |  |  |  | 
4 | COc1ccccc1C1=C(c2cn(CCCNC=O)c3ncccc23)C(=O)NC1=O |  | < 50 | 2.73 | 8.7 |  |  | 
5 | O=C1NC(=O)C(c2cn(CCCO)c3ncccc23)=C1c1ccccn1 | < 50 | < 50 |  |  |  | < 50 | 
6 | O=C1NC(=O)C(c2cn(CCCO)c3ncccc23)=C1c1cccc2ccccc12 | 50 |  | 0.27 |  | 3.6 |  | 
7 | [Cl-].[Li+] [CHLOROLITHIUM] |  |  |  |  |  |  | > 3000
8 | O=C1NC(=O)C(c2cn(CCCO)c3ncccc23)=C1c1ccc(F)cc1Cl | < 50 |  | 2.38 |  | 4.5 |  | 
9 | COc1ccccc1C1=C(c2cn(CCCN)c3ncccc23)C(=O)NC1=O | < 50 | 50 | 1.1 |  |  |  | 
10 | O=C1NC(=O)C(c2cn(CCCO)c3ncccc23)=C1c1cccs1 | < 50 | < 50 |  |  |  | < 50 | 
11 | CN(C)CCCn1cc(C2=C(c3ccccc3Cl)C(=O)NC2=O)c2cccnc21 |  |  | 1.16 | 3.6 | 4 |  | 
12 | CCn1cc(C2=C(c3cn(CCCO)c4ncccc34)C(=O)NC2=O)c2cccnc21 | < 50 | < 50 | 1.07 |  |  |  | 
13 | COc1ccccc1C1=C(c2cn(CCCNS(N)(=O)=O)c3ncccc23)C(=O)NC1=O |  | < 50 | 0.89 | 6 |  |  | 
14 | CN(C)CCCn1cc(C2=C(c3cccc4ccccc34)C(=O)NC2=O)c2cccnc21 |  |  | 0.24 | 2.8 | 1.4 |  | 
15 | O=C1NC(=O)C(c2cn(CCCO)c3ncccc23)=C1c1ccccc1Cl |  |  | 0.73 | 5.5 | 4.4 |  | 
